Experimental data reported in article PMC7275135 (Applied Microbiology and Biotechnology, 2020).
Where a SMILES comes first, the peptide text is derived from it.

Assays:
S. aureus CVCC 546 [1] = test: S. aureus-induced endometritis model of mice; format: in vivo, mouse; settings: 10-mg/kg
[2] = system: LTA-induced cytokines from RAW 264.7; test: LTA neutralization, cytokine ELISA; format: cell-based, mouse; settings: RAW 264.7, LTA-stimulated, 25-μg/mL
MEECs = test: Cytotoxicity, MTT assay; format: cell-based, mouse; settings: 256 μg/mL, n = 4
S. aureus CVCC 546 [3] = test: Membrane depolarization, Rhodamine 123 flow cytometry; format: cell-based, Staphylococcus aureus; settings: 2 h, 10^8 CFU/mL
[4] = system: intracellular S. aureus CVCC 546; test: Intracellular antimicrobial activity in MEECs; format: cell-based, Staphylococcus aureus; settings: 24 h treatment, dose-dependent, colony counting
In short: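 MEECs in antibiotic-free DMEM, seeded at 2.5 × 10^5 cells/mL and grown 24 h, then infected with an equal volume of S. aureus CVCC 546 (2.5 × 10^7 CFU/mL) for 0.5 h. Extracellular bacteria killed with lysostaphin 50 μg/mL for 1 h, then PBS wash.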

[5] = system: S. epidermidis ATCC 12228; test: MIC, microtiter plate assay; format: cell-based, Staphylococcus epidermidis; settings: triplicate
Gram-positive bacteria = test: MIC range over the Gram-positive strains; format: cell-based; settings: S. aureus CVCC 546, S. epidermidis ATCC 12228, S. pneumoniae CVCC 2350, S. suis CVCC 3928

## CN[C@H](CC(C)C)C(=O)N[C@H]1C(=O)N[C@@H](CC(N)=O)C(=O)N[C@H]2C(=O)N[C@H]3C(=O)N[C@H](C(=O)N[C@H](C(=O)O)c4cc(O)cc(O)c4-c4cc3ccc4O)[C@H](O)c3ccc(c(Cl)c3)Oc3cc2cc(c3O[C@@H]2O[C@H](CO)[C@@H](O)[C@H](O)[C@H]2O[C@H]2C[C@](C)(N)[C@H](O)[C@H](C)O2)Oc2ccc(cc2Cl)[C@H]1O [vancomycin]
S. aureus CVCC 546 [1]
  histopathology of uteri (H&E): Only a small amount of scattered inflammatory cells were observed in part of uterus
[2]
  IL-10 increased by: 81.26%
MEECs
  cell viability toward MEECs: 90.15%
S. aureus CVCC 546 [3]; 1 × MIC
  Rh 123 fluorescence intensity increased by: 23.1%
S. aureus CVCC 546 [3]; 2 × MIC
  Rh 123 fluorescence intensity increased by: 26.6%
[4]
  killing of S. aureus CVCC 546 in MEEC cells: over 99%

## CC[C@H](C)[C@@H]1NC(=O)[C@@H]2CSSC[C@@H](C(=O)N[C@@H](CCCNC(=N)N)C(=O)N[C@@H](CCCCN)C(=O)O)NC(=O)[C@H](CC(N)=O)NC(=O)[C@@H]3CSSC[C@H](NC(=O)[C@H](C)NC(=O)[C@H](C)NC(=O)[C@H](Cc4c[nH]cn4)NC(=O)CNC(=O)[C@H](C(C)C)NC(=O)[C@H](CCCCN)NC(=O)[C@H](Cc4ccccc4)NC(=O)[C@@H]4CCCN4C(=O)[C@H](CO)NC(=O)[C@H](CC(C)C)NC(=O)[C@H](CC(C)C)NC(=O)[C@H](CC(=O)O)NC(=O)[C@@H](NC(=O)[C@@H](NC(=O)[C@H](C)N)[C@@H](C)O)CSSC[C@H](NC(=O)[C@H](Cc4c[nH]c5ccccc45)NC(=O)CNC(=O)CNC(=O)[C@H](CCCNC(=N)N)NC(=O)[C@H](CCCCN)NC(=O)CNC(=O)[C@H](CCCNC(=N)N)NC(=O)[C@H](C)NC1=O)C(=O)N[C@@H](CC(=O)O)C(=O)N[C@@H](CCCCN)C(=O)N[C@@H](CCCNC(=N)N)C(=O)N[C@@H](C)C(=O)N[C@@H](C(C)C)C(=O)N3)C(=O)N[C@@H](C)C(=O)N[C@@H](C)C(=O)N[C@@H](Cc1c[nH]cn1)C(=O)N2 [DLP4] (HELM PEPTIDE1{A.T.C.D.L.L.S.P.F.K.V.G.H.A.A.C.A.A.H.C.I.A.R.G.K.R.G.G.W.C.D.K.R.A.V.C.N.C.R.K}$PEPTIDE1,PEPTIDE1,3:R3-30:R3|PEPTIDE1,PEPTIDE1,16:R3-36:R3|PEPTIDE1,PEPTIDE1,20:R3-38:R3$$$V2.0; N-terminus assumed)
[5]
  MICs: 14.99 µM
Gram-positive bacteria
  MICs (range over strains): 3.75~14.99 μM
MEECs
  cell viability toward MEECs: 74.14%
